Data set [1] in a line: Dissociation constant, pKa of compound by potentiometric fast UV-metric titration method. It counts as physicochemical.
Data set [2] is described as follows: Metabolic stability in human Hepatocyte assessed as intrinsic clearance at 1 uM incubated for 90 mins by UPLC-MS/MS analysis. It is filed as ADME, tissue-based. The settings on record: hepatocytes. An outline of the steps:
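Human hepatocytes were incubated with compound to capture phase 2 and other metabolism.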

Data set [3] is described as follows: Lipophilicity, logD of compound at pH 7.4 by RP-HPLC analysis. It is filed as physicochemical. The conditions noted are these: buffer.
Data set [4] in a line: Metabolic stability in human skin S9 cells assessed as half life at 0.5 uM incubated for 180 mins by UPLC-MS/MS analysis. It is filed as ADME, subcellular, Zone of skin. The conditions noted are these: s9, 3 h. An outline of the steps: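 Skin S9 fraction was incubated with compound in the presence of enzymatic cofactors. Stability was followed over 180 min, n = 1.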
Data set [5] can be described thus: Stability of compound in DMSO assessed as decrease in purity incubated for 24 hrs. It is filed as physicochemical. The procedure, abridged:
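Compound was held in DMSO solution and its stability judged after 24 h. Single determination, n = 1.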

A value given as a limit tells only on which side of the number the result lay.

Data on 28 compounds can be found in ChEMBL document CHEMBL4699442, “Discovery of Soft-Drug Topical Tool Modulators of Sphingosine-1-phosphate Receptor 1 (S1PR1)” (ACS Med Chem Lett, 2019).

As to `CCC/N=C1\S/C(=C\c2ccc(O)c(Cl)c2)C(=O)N1c1ccccc1C`, in data set [1], the pKa stood at 6.8. For the same compound, the CLH in data set [2] was determined as 8.4 mL/min/g. The compound also had a logD in data set [3] of 3.8. Turning to `CCC/N=C1\S/C(=C\c2ccc(O)c(Cl)c2)C(=O)N1C1CCS(=O)(=O)CC1`, the log distribution coefficient (logD) in data set [3] is 2.6. For `CCC/N=C1\S/C(=C\c2ccc(O)c(C(C)C)c2)C(=O)N1c1ccccc1C`, the pKa in data set [1] stood at 8.6. For the same compound, in data set [2], the CLH was 12 mL/min/g. In addition, the pH-dependent lipophilicity (logD) in data set [3] worked out at 4.3. For `CCC/N=C1\S/C(=C\c2ccc(O)c(Cl)c2)C(=O)N1c1ccccc1OC`, the log distribution coefficient (logD) in data set [3] was 3.3. Same read-out and setting: with `Cc1ccccc1N1C(=O)/C(=C/c2ccc(O)c(Cl)c2)S/C1=N\CCCF` the figure was 3.4. As to `CCC/N=C1\S/C(=C\c2ccc(OC(=O)CCO)c(C)c2)C(=O)N1c1ccccc1C`, the t1/2 in data set [4] is recorded as 8.2 min.

In the case of `CCC/N=C1\S/C(=C\c2ccc(O)cc2)C(=O)N1c1ccccc1C`, in data set [1], the pKa was 8.3. Besides, the CLH in data set [2] was found to be 1.7 mL/min/g. Further, the log distribution coefficient (logD) in data set [3] amounted to 3.5. In the case of `CCC/N=C1\S/C(=C\c2ccc(OC(C)=O)c(Br)c2)C(=O)N1c1ccccc1C`, in data set [4], the t1/2 was 8.8 min. On to `CCC/N=C1\S/C(=C\c2ccc(O)c(C)c2)C(=O)N1c1ccccc1C`, for which the pKa in data set [1] turned out to be 8.5. In addition, the CLH in data set [2] was 31 mL/min/g. Further, the pH-dependent lipophilicity (logD) in data set [3] came out at 3.8. For the compound `CCC/N=C1\S/C(=C\c2ccc(OC(=O)COC)c(C)c2)C(=O)N1c1ccccc1C`, the Stabilty entry in data set [5] is listed as “Unstable”. Consider `CCC/N=C1\S/C(=C\c2ccc(O)cn2)C(=O)N1c1ccccc1C`, for which the pKa in data set [1] turned out to be 7.1. Moreover, the CLH in data set [2] is 7.9 mL/min/g. The compound further showed a logD in data set [3] of 3. Consider `CCC/N=C1\S/C(=C\c2ccc(O)c(Cl)c2)C(=O)N1C(C)C`, for which, in data set [3], the logD was more than 4.3. Same read-out and setting: as for `CCC/N=C1\S/C(=C\c2ccc(O)c(Cl)c2)C(=O)N1c1ccccc1O`, the figure is 2.7; as for `Cc1ccccc1N1C(=O)/C(=C/c2ccc(O)c(Cl)c2)S/C1=N\C1COC1`, 2.6.

As for `CCC/N=C1\S/C(=C\c2ccc(OC(=O)C(C)(C)C)c(C)c2)C(=O)N1c1ccccc1C`, in data set [4], the t1/2 is given as more than 180 min. Regarding `CCC/N=C1\S/C(=C\c2ccc(O)c(Cl)c2)C(=O)N1C1CC1`, the pH-dependent lipophilicity (logD) in data set [3] was 3.4. On to `CCC/N=C1\S/C(=C\c2ccc(OC(=O)C(C)C)c(C)c2)C(=O)N1c1ccccc1C`, for which the t1/2 in data set [4] was 21 min. Compound `CCC/N=C1\S/C(=C\c2ccc(O)c(Cl)c2)C(=O)N1C1CCOCC1` registered a log distribution coefficient (logD) in data set [3] of 3.7. Turning to `CCC/N=C1\S/C(=C\c2ccc(OC(C)=O)c(C)c2)C(=O)N1c1ccccc1C`, in data set [4], the t1/2 is 7.3 min. Still for that read-out and setting: as for `CCC/N=C1\S/C(=C\c2ccc(OC(C)=O)c(C(F)(F)F)c2)C(=O)N1c1ccccc1C`, the figure is 8.3 min. `CCC/N=C1\S/C(=C\c2ccc(OC(=O)CN(C)C)c(C)c2)C(=O)N1c1ccccc1C`: the Stabilty result in data set [5] was “Unstable”. As for `COCC/N=C1\S/C(=C\c2ccc(O)c(Cl)c2)C(=O)N1c1ccccc1C`, the logD in data set [3] stood at 2.9.

In data set [1], `CCC/N=C1\S/C(=C\c2ccc(O)c(Br)c2)C(=O)N1c1ccccc1C` registered a pKa of 6.4. Moreover, the CLH in data set [2] came out at 6 mL/min/g. In data set [3], this compound yielded a logD of 3.9. `Cc1ccccc1N1C(=O)/C(=C/c2ccc(O)c(Cl)c2)S/C1=N\CCO`: the log distribution coefficient (logD) in data set [3] was determined as 1.9. Consider `CCC/N=C1\S/C(=C\c2ccc(OC(=O)CCOC)c(C)c2)C(=O)N1c1ccccc1C`, for which the t1/2 in data set [4] was found to be 4.8 min.

`CCC/N=C1\S/C(=C\c2ccc(O)c(C(F)(F)F)c2)C(=O)N1c1ccccc1C` came in with a pKa in data set [1] of 6.6. The CLH in data set [2] worked out at 4.2 mL/min/g. This compound also had a pH-dependent lipophilicity (logD) in data set [3] of 3.8. In data set [3], `CCC/N=C1\S/C(=C\c2ccc(O)c(Cl)c2)C(=O)N1C1CCN(C)C(=O)C1` (racemic) registered a log distribution coefficient (logD) of 0.6. Consider `CCC/N=C1\S/C(=C\c2ccc(OC[C@H](O)CO)c(Cl)c2)C(=O)N1c1ccccc1C` [PONESIMOD], for which, in data set [4], the t1/2 was more than 180 min.
